This test addresses T1, Toll-like receptor 7 (Homo sapiens, UniProt Q9NYK1).
T1 sequence (Q9NYK1 whole entry): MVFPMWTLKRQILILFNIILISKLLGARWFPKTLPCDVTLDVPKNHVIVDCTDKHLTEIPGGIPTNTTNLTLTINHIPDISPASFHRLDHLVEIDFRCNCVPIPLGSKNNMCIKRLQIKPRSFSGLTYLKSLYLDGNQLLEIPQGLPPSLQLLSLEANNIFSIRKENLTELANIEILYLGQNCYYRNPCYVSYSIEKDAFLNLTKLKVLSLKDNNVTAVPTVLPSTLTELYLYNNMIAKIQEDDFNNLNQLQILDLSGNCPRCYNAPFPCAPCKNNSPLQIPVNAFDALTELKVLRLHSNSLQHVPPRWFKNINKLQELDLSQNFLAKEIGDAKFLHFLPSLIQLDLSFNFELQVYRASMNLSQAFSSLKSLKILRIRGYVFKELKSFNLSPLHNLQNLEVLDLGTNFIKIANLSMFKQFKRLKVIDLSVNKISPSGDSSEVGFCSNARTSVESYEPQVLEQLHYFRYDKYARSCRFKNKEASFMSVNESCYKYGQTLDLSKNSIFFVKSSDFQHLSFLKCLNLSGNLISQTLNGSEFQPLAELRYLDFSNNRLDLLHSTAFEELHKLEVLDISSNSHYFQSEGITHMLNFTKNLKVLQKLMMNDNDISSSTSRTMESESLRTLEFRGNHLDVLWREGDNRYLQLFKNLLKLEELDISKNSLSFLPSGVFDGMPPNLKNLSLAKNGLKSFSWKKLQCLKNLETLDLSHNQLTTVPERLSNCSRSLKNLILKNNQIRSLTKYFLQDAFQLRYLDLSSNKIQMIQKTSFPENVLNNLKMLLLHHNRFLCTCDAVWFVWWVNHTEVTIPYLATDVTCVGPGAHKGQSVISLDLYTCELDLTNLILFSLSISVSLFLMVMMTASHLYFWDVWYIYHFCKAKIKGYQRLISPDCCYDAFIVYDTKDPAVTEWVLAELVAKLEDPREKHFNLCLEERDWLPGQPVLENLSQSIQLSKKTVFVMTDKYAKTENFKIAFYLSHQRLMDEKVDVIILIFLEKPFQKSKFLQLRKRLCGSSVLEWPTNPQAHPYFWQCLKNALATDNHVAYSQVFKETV
In words: Antagonist activity at human TLR7 expressed in HEK293 cells assessed as inhibition of R848-induced NF-kappaB activation-mediated SEAP production after 24 hrs by Quanti-blue-based assay. Put shortly: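 HEK293 cells stably carrying a human TLR plus an NF-κB-driven SEAP reporter, seeded 5×10^4/well for 24 h at 37 °C, then stimulated: Pam3CSK4 100 µg/mL (TLR1/2), Pam2CSK4 100 µg/mL, poly I:C 5 µg/mL (TLR3), LPS 20 ng/mL (TLR4), flagellin 100 ng/mL (TLR5), R848 1 µg/mL (TLR7, TLR8), CpG-ODN2006 1 µg/mL (TLR9). After 24 h with compound, supernatant mixed with QUANTI-Blue, 1 h 37 °C, OD 620 nm.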
Regarding `O=C(NNC(=O)c1ccccn1)c1cccc(C(F)(F)F)c1`, the 50% inhibitory concentration (IC50) is 15 µM.

As for `Cc1nc(C(=O)NNC(=O)c2ccc(Cl)cc2)cs1`, the IC50 is 44.8 µM.

On to `O=C(NNC(=O)c1csc(-c2ccc(Cl)cc2Cl)n1)c1ccccn1`, for which the IC50 turned out to be 0.26 µM.

As to `Nc1cccnc1C(=O)NNC(=O)c1cccc(C(F)(F)F)c1`, the IC50 came out at 16 µM.

On to `O=C(NNC(=O)c1ccccn1)c1ccc(OC(F)(F)F)cc1`, for which the IC50 was determined as 22 µM.

In the case of `O=C(NNC(=O)c1csc(-c2cc(Cl)cc(Cl)c2)n1)c1ccccn1`, the IC50 was 0.44 µM.

As to `O=C(NNC(=O)c1csc(-c2cccc(Cl)c2Cl)n1)c1ccccn1`, the IC50 was 0.5 µM.

For `O=C(NNC(=O)c1csc(-c2cccnc2)n1)c1ccccn1`, the IC50 turned out to be 23.2 µM.

Turning to `O=C(NNC(=O)c1ncccc1O)c1ccc(Br)cc1`, the IC50 amounted to 17.3 µM.

Take `COc1ccc(-c2nc(C(=O)NNC(=O)c3ccccn3)cs2)cc1`: the half-maximal inhibitory concentration (IC50) was 3.09 µM.

Take `Nc1nccnc1C(=O)NNC(=O)c1cccc(C(F)(F)F)c1`: the IC50 came out at 38 µM.

For `O=C(NNC(=O)c1ncccc1O)c1ccc(Cl)cc1`, the IC50 was 27.8 µM.

On to `O=C(NNC(=O)c1csc(-c2cccc(F)c2)n1)c1ccccn1`, for which the IC50 was determined as 2.6 µM.

Consider `O=C(NNC(=O)c1ccccn1)c1ccc(C(F)(F)F)cc1`, for which the IC50 worked out at 17 µM.

Take `O=C(NNC(=O)c1ncccc1O)c1cccc(C(F)(F)F)c1`: the IC50 stood at 14.2 µM.

As for `O=C(NNC(=O)c1csc(-c2cccc(Br)c2)n1)c1ccccn1`, the IC50 worked out at 0.9 µM.

For `Cc1nc(C(=O)NNC(=O)c2ccccn2)cs1`, the IC50 was 30 µM.

For the compound `O=C(NNC(=O)c1csc(-c2ccccc2)n1)c1ccccn1`, the IC50 was 5.8 µM.

`O=C(NNC(=O)c1csc(-c2cccc(C(F)(F)F)c2)n1)c1ccccn1`: the IC50 was 1.02 µM.

For the compound `COc1ccc(-c2nc(C(=O)NNC(=O)c3ccccn3)cs2)cc1OC`, the IC50 was 3.9 µM.

`Cc1nc(C(=O)NNC(=O)c2cccc(Cl)c2)cs1`: the IC50 was determined as 60 µM.

Take `O=C(NNC(=O)c1ncccc1O)c1ccc(C(F)(F)F)cc1`: the IC50 is 13.4 µM.

In the case of `O=C(NNC(=O)c1csc(-c2cccc(Cl)c2)n1)c1ccccn1`, the IC50 came to 1 µM.

Regarding `O=C(NNC(=O)c1ccccn1)c1ccc(Br)cc1`, the IC50 was 17 µM.

As to `CCc1ccc(-c2nc(C(=O)NNC(=O)c3ccccn3)cs2)cc1`, the IC50 came out at 2.4 µM.

In the case of `O=C(NNC(=O)c1csc(-c2ccc(Cl)cc2)n1)c1ccccn1`, the IC50 amounted to 2.1 µM.

With `O=C(NNC(=O)c1csc(-c2ccc(F)cc2)n1)c1ccccn1`, the IC50 worked out at 4.4 µM.

As to `CC(C)c1nc(C(=O)NNC(=O)c2ccccn2)cs1`, the IC50 was 14 µM.

For the compound `O=C(NNC(=O)c1ncccc1O)c1ccc(OC(F)(F)F)cc1`, the IC50 stood at 7.9 µM.

In the case of `Cc1ccc(-c2nc(C(=O)NNC(=O)c3ccccn3)cs2)cc1`, the 50% inhibitory concentration (IC50) is 1.83 µM.

On to `O=C(NNC(=O)c1ccccn1)c1ccc(Cl)cc1`, for which the IC50 was 24.7 µM.

`Nc1nccnc1C(=O)NNC(=O)c1ccc(C(F)(F)F)cc1`: the half-inhibitory concentration (IC50) was 25 µM.

With `O=C(NNC(=O)c1csc(-c2ccc(C(F)(F)F)cc2)n1)c1ccccn1`, the concentration for half-maximal inhibition (IC50) was determined as 0.99 µM.

Consider `CN(C)c1ccc(-c2nc(C(=O)NNC(=O)c3ccccn3)cs2)cc1`, for which the IC50 stood at 1.9 µM.

As for `Nc1nccnc1C(=O)NNC(=O)c1ccc(OC(F)(F)F)cc1`, the 50% inhibitory concentration (IC50) came out at 27 µM.

The IC50 is the point on the concentration scale where inhibition reaches its midpoint.
